core dimer inh: blocks dimerization of HCV core protein | TR-FRET GST/Flag-core106 dimerization, 1536-well | inhibition, % at 5 µM | 0.33% of 300,000 active | AID 1899;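 active = inhibition above the mean of all tested compounds plus 3 SD, set per screening campaign, cut at about 45% in these data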
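Assay system – GST-tagged and Flag-tagged HCV core protein residues 1-106 · Quantity – core106 proteins, GST 13.5 nM and Flag 17 nM · Benchmarks – unlabelled core106 and no-GST-core106 wells · Read-out basis – percent inhibition of core106 dimerization signal · Detection – time-resolved FRET, ex 340 nm, em 617 and 671 nm · Schedule – 4 h at 22.5 °C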
PHOSPHO1 inh: inhibitors of human PHOSPHO1 phosphatase; Q8TCT1; recombinant PHOSPHO1, absorbance phosphatase assay; inhibition, % at 13.3 µM; 1.1% of 290,000 active; in the data active = inhibition above about 60%
Target sequence (Q8TCT1 whole entry, looked up): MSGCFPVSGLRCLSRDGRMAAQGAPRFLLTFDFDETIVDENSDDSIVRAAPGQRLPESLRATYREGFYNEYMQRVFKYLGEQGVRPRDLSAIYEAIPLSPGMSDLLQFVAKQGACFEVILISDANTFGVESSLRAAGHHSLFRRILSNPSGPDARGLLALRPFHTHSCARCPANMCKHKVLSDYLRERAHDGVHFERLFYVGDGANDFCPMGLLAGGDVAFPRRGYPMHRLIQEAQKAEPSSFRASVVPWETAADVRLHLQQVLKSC
ALR H2O2 inh: blocks human ALR sulfhydryl oxidase activity; purified ALR, DTT oxidation, H2O2 HRP-luminol luminescence; inhibition, % (no concentration beside the values); 3.8% of 290,000 active; AID 485317;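 active = mean replicate inhibition above about 79%, with every replicate also reaching it, limit read from the data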
Target sequence (P55789 whole entry, looked up): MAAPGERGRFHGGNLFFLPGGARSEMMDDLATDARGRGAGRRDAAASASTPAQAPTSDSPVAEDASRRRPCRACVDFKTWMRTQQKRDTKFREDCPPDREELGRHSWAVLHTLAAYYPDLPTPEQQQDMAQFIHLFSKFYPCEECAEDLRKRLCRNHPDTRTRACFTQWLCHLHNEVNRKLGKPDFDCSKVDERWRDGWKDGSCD
AI-2 QS mod: modulators of Vibrio harveyi AI-2 quorum sensing system | AID 2094 | activity change, % at 7.5 µM | 0.4% of 300,000 active | Vibrio harveyi JMH597 AI-2 luminescence/OD600 ratio, 9 h; hits give low values; strain lacks LuxN and CqsS sensors; 0 = neutral-control median; in the data active = activity change below about -75%, passing the limit was not always enough;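 also: luminescence divided by OD600 gain over 9 h not by final OD600 alone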
HSF1 activator: increases HSF-1 driven luciferase reporter signal. NIH3T3-HGL HSF-1 luciferase reporter, MG132, 8 h; 100% = twice DMSO control signal. 1.7% of 300,000 active. AID 504408. activation, % at 9 µM;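 active = mean replicate activation of at least 50% with a set share of replicates each reaching 50%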;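 also: 0% = median of the neutral control wells and 100% = twice that signal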
HSF1 inh: HSF1 inhibition | NIH3T3-HGL HSE-luciferase, MG132-induced, luminescence 8 h; hits give low values | 0.77% of 300,000 active | activity change, negative = inhibition, % at 7.5 µM (by protocol);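 active = more than half of replicate wells show activity change below -50%, luminescence cut by over half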;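 also: luciferase reports HSF-1 transcriptional activity via heat shock element; 0% = median of DMSO wells and -100% = zero luminescence signal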
* marks the source's active call; other numbers are inactive results; ? = inconclusive; nt = no result shown; ! = a repeat was not active. An excerpt weighted towards active compounds, which were near 6.8% of everything screened.

SMILES	core dimer inh	PHOSPHO1 inh	ALR H2O2 inh	AI-2 QS mod	HSF1 activator	HSF1 inh
C/C(=N\NC(=O)c1nnn(-c2nonc2N)c1CN1CCCCCC1)c1ccc(Br)cc1	0	20	-5	-2	-17	-8
COc1cccc(C2c3c(oc4ccccc4c3=O)C(=O)N2CCCN(C)C)c1OC (configuration not stated)	-3	4	-1	5	66*	36
Cc1ccc(/C=N/N2C(=O)c3ccccc3NC2c2ccc(C)cc2)cc1 (configuration not stated)	-5	14	0	0	55*	29
CCOC(=O)CC(=O)CSc1nc2ccc(C)cc2cc1C#N	-15	-39	22	nt	nt	nt
CCOc1ccc(CN(C)C(=O)CNC(=O)c2ccc3ccccc3c2)cc1OC	-2	-9	0	-7	84*	21
COCc1cc(Sc2ccc(Br)cc2)nc(-c2ccccc2)n1	-7	11	99*	-2	-8	-1
COc1ccc(-c2cn3ccccc3n2)cc1[N+](=O)[O-]	6	-2	7	15	55*	28
O=c1c(O[C@H]2O[C@@H](CO)[C@H](O)[C@@H](O)[C@@H]2O)c(-c2ccc(O)cc2)oc2cc(O)cc(O)c12	nt	nt	87*	nt	nt	nt
CCOC(=O)Nc1ccc2c(c1)N(C(=O)CN(CC)CC)c1ccccc1C=C2	0	2	-5	19	74*	58
Cc1cc(C)n(CCC(=O)N2c3ccccc3CC2C)n1 (configuration not stated)	-13	22	-5	1	24	-7
CC(C)(C)C(=O)NC1=NCCS1	-8	10	100*	15	nt	nt
COc1ccc(SC[C@H](CC(C)C)N2CCN(CCc3ccccc3)CCC2=O)cc1	-4	22	?	10	-16	3
CC(=O)Oc1cc2cccc(OC(C)=O)c(=O)c2c(OC(C)=O)c1OC(C)=O	-16	28	99*	-18	-5	-6
CCCOC(=O)C1=C(C)N(C)C(=O)NC1c1cc2c(cc1[N+](=O)[O-])OCO2 (configuration not stated)	-3	-20	12	20	-4	3
Cc1ccc(C)c(C(=O)CSc2n[nH]c(-c3ccncc3)n2)c1	5	64*	49	43	5	0
Clc1ccc(C2=NNC(=NCc3ccc4c(c3)OCO4)SC2)cc1	-1	1	0	nt	nt	nt
CN(C)c1ccc(NC(=O)c2ccc3nsnc3c2)cc1	-9	74*	52	-11	25	-4
Cc1oc(-c2cccc(Cl)c2)nc1CN1CCCC(C(=O)NC(C)c2ccc3c(c2)OCCO3)C1 (configuration not stated)	3	10	-19	18	54*	27
CNC(=O)c1cc(Nc2nnc(-c3ccc(O)cc3)c3ccccc23)ccc1OC	-2	34	98*	31	0	-5
CSCC[C@H](N)C(=O)N1CCC(C(=O)N[C@H](C)C(=O)Nc2ccc(C(C)C)cc2)CC1	0	2	-7	44	-35	-20
Cc1ccc(C2CCN(C(=O)Nc3ccccc3)C2)cc1 (configuration not stated)	0	21	-2	0	45	24
O=C(CSc1ncnc2c1nnn2Cc1ccccc1)NC1CCCC1	-1	27	15	17	58*	40
CCCCCN(C(=O)CCC(=O)OCC(=O)N1C(C)CCCC1C)c1c(N)n(CCCC)c(=O)[nH]c1=O (configuration not stated)	-1	43	-4	14	6	0
COc1ccc(C2CC(=O)c3ccccc3O2)cc1 (configuration not stated)	-4	1	-9	19	14	13
CN(c1ccc(OCC(=O)OCC(=O)Nc2ccc(OC(F)F)cc2)cc1)S(=O)(=O)c1cccs1	nt	nt	4	nt	nt	nt
SMILES	core dimer inh	PHOSPHO1 inh	ALR H2O2 inh	AI-2 QS mod	HSF1 activator	HSF1 inh
Cc1c(C(=O)Nc2nc3ccccc3[nH]2)oc2ccccc12	4	-9	5	0	68*	31
O=c1[nH]c(=S)[nH]c2sccc12	6	12	97*	62	10	16
Cc1noc(NC(=O)c2ccccc2C(F)(F)F)c1C#N	3	39	nt	12	-3	-3
Cc1oc(-c2ccccc2Cl)nc1CS(=O)CC(=O)N1CCN(c2ccccc2)CC1 (configuration not stated)	16	53	99*	-1	-1	-6
CCNc1nc(OC)nc(Oc2ccc(=O)n(-c3ccccc3)n2)n1	3	28	2	1	11	1
COc1cccc(-c2nn3c(-c4cccc(C)c4)nnc3s2)c1	11	-28	2	6	13	2
CC1CCN(CCCNC(=O)CCNC(=O)Cn2cnc3ccccc3c2=O)CC1	-8	36	0	3	10	0
Cc1cc(NC(=O)c2ccco2)sc1C	nt	nt	98*	nt	nt	nt
CCOC(=O)c1c(C)[nH]c(N=Nc2ccc(OC)cc2)c1C	-1	14	-8	1	37	23
CCC(=O)N1CCN(c2ccccc2NC(=O)COc2ccc(C(C)C)cc2)CC1	10	43	-4	7	-1	8
O=C(Cn1ccc2ccccc2c1=O)NCC(=O)Nc1ccc(F)cc1F	-17	23	0	nt	46	2
CCCCCOC(=O)c1[nH]c2c(c1C)C(=O)C(C(=O)OC)C(C)C2 (configuration not stated)	1	9	2	1	76*	57
COC(CNC(=O)CN1CCN(Cc2ccc(F)cc2Cl)C1=O)OC	5	nt	-12	14	15	2
CCOC(=O)Cn1nc(C)c(NC(=O)COc2ccc([N+](=O)[O-])cc2)c1C	0	28	-6	15	-63	-53*
Cc1ccc(NC(=O)c2cc(-c3ccco3)on2)cc1	2	3	3	9	27	7
Cc1cc(NS(=O)(=O)c2ccc(NC(=O)Cc3ccc([N+](=O)[O-])cc3)cc2)nc(C)n1	nt	nt	57	nt	nt	nt
Cc1cc(C(F)(F)F)nn1Cc1n[nH]c(=S)n1-c1ccc(Cl)cc1	-1	102*	11	19	-8	1
Cc1cccc(-n2c(SCC(=O)N3CCN(c4ccccn4)CC3)nnc2N2CCOCC2)c1	nt	nt	0	nt	nt	nt
